Columns and labels:
[1] = biological target: Trypsin (Sus scrofa, UniProt P00761); assay: Inhibition of porcine trypsin using Mes-DArg-Gly-Arg-AMC as substrate by Dixon plot analysis
In short: (§1)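 Porcine trypsin, 30 pM final, with substrate Mes-DArg-Gly-Arg-AMC (KM 8.3 μM). Buffer was 50 mM Tris·HCl pH 8.0 containing 154 mM NaCl, at room temperature. Reaction was started by enzyme and fluorescence read at ex 355 / em 460 nm. Ki was obtained from Dixon plots, mean of at least two measurements.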

[2] = biological target: T1, Plasminogen (Homo sapiens, UniProt P00747); assay: Inhibition of human plasmin using Mes-DSer(Bzl)-Phe-Arg-AMC as substrate by Dixon plot analysis
Target sequence in this assay (P00747 97-580 limits assumed): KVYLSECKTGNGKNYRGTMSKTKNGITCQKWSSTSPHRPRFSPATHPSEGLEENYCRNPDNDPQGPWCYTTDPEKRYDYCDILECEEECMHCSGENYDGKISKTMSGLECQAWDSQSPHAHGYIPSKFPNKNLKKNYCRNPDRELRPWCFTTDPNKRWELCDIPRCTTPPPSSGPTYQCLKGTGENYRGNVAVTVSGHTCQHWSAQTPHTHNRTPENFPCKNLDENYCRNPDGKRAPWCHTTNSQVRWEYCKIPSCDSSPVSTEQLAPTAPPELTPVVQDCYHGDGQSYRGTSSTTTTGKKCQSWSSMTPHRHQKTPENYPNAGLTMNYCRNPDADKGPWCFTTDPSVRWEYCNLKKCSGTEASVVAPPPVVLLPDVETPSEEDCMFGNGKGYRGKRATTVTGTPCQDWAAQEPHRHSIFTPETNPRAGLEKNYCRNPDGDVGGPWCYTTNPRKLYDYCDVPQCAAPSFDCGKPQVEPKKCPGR
Target sequence in this assay (P00747 581-810 limits assumed): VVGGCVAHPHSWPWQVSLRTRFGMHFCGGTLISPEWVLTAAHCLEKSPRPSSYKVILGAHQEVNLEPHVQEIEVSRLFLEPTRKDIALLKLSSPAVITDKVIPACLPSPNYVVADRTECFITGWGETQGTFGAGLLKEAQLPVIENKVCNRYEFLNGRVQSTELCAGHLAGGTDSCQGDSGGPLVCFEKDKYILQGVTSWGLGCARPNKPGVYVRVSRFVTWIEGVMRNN

[3] = biological target: Vitamin K-dependent protein C (Homo sapiens, UniProt P04070); assay: Inhibition of human activated Protein C using Mes-DArg-Pro-Arg-AMC as substrate by Dixon plot analysis
Vitamin K-dependent protein C, sequence (P04070 43-197 limits assumed): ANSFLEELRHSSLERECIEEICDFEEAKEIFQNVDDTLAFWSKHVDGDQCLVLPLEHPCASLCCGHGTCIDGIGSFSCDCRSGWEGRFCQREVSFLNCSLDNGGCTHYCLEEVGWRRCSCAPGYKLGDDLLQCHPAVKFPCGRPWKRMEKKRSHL
Vitamin K-dependent protein C, sequence (P04070 212-461 limits assumed): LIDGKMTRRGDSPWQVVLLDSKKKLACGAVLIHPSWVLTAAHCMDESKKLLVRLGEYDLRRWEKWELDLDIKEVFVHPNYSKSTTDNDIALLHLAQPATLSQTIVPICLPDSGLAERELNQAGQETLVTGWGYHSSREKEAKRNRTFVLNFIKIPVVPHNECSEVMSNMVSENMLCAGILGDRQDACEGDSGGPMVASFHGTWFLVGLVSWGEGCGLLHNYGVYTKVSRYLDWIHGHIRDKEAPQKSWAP
In short: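 Human aPC, 293 pM final. Run at room temperature in 50 mM Tris·HCl pH 8.0 with 154 mM NaCl. Substrate Mes-DArg-Pro-Arg-AMC, KM 26 μM. Fluorescence was read at ex 355 / em 460 nm, with reaction started by enzyme. Ki came from Dixon plots, mean of at least two measurements.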

[4] = biological target: Prothrombin (Bos taurus, UniProt P00735); assay: Inhibition of bovine thrombin using Tos-Gly-Pro-Arg-AMC as substrate by Dixon plot analysis
In short: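 Bovine thrombin at 31 pM in assay, KM 5.4 μM for the substrate. Run at room temperature in 50 mM Tris·HCl pH 8.0 with 154 mM NaCl. Fluorescence read at ex 355 / em 460 nm, reaction started by enzyme addition. Ki from Dixon plots, average of at least two measurements.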

[5] = biological target: Coagulation factor X (Homo sapiens, UniProt P00742); assay: Inhibition of human f10a using Mes-DArg-Pro-Arg-AMC as substrate by Dixon plot analysis
Coagulation factor X, sequence (P00742 41-179 limits assumed): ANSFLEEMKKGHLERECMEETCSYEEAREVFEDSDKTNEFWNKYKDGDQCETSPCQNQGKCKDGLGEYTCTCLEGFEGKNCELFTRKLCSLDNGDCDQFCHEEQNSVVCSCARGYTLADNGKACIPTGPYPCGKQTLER
Coagulation factor X, sequence (P00742 235-488 limits assumed): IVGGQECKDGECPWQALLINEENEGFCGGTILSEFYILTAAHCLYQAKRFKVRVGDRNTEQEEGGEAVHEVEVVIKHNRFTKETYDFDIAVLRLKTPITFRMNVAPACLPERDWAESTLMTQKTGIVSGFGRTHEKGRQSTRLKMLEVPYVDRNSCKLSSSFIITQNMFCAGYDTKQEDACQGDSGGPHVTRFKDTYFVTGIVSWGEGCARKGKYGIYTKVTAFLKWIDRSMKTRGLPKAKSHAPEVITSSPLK
In short: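 Human factor Xa, 97 pM in assay, in 50 mM Tris·HCl pH 8.0 with 154 mM NaCl at room temperature. Fluorogenic substrate Mes-DArg-Pro-Arg-AMC (KM 28 μM), read at ex 355 / em 460 nm after starting with enzyme. Ki was taken from Dixon plots and averaged over at least two measurements.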

[6] = biological target: Plasma kallikrein (Homo sapiens, UniProt P03952); assay: Inhibition of human plasma kallikrein using Mes-DArg-Pro-Arg-AMC as substrate by Dixon plot analysis
Plasma kallikrein, sequence (P03952 20-390 limits assumed): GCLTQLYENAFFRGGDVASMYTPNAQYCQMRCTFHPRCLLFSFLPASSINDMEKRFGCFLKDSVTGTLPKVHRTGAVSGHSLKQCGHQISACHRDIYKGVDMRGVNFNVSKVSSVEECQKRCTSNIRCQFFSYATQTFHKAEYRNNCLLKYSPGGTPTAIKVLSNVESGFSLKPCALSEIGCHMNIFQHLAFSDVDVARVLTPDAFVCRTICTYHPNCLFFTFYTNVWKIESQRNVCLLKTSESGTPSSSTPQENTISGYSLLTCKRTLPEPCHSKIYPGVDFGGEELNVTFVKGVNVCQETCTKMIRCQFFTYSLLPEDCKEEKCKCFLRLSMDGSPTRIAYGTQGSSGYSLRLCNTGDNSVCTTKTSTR
Plasma kallikrein, sequence (P03952 391-638 limits assumed): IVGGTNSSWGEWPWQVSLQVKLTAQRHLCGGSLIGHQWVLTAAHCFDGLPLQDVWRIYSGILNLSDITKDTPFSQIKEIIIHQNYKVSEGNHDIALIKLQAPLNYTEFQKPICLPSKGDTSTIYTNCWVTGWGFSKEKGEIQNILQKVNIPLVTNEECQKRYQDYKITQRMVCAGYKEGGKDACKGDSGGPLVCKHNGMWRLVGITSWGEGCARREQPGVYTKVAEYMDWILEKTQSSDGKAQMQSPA
In short: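 Human plasma kallikrein (112 pM final) was assayed at room temperature in Tris·HCl 50 mM pH 8.0 with NaCl 154 mM. Mes-DArg-Pro-Arg-AMC served as substrate (KM 39 μM). Fluorescence was read at ex 355 / em 460 nm, with reactions started by enzyme.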

[7] = system: Plasma; assay: Antifibrinolytic activity in human plasma assessed as inhibition of tPA-induced plasmin formation after 40 mins; type: functional, cell-free
In short: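 Citrated human plasma at 37 °C with CaCl2 (12.5 mM in assay), tissue factor (stock 1/500 in assay) and tPA (12.3 nM in assay). Inhibitor dilutions, from 10 mM DMSO stocks diluted in 0.9% NaCl, were preincubated 5 min at 37 °C with these reagents, then started with prewarmed plasma. OD405 was read over 40 min.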

[8] = biological target: T1, Plasminogen; assay: Binding affinity to human plasmin assessed as slow binding constant in presence of Mes-DArg-Phe-Arg-AMC after 20 mins by Dixon plot analysis
Target sequence in this assay (P00747 97-580 limits assumed): as the sequence (P00747 97-580 limits assumed) above
Target sequence in this assay (P00747 581-810 limits assumed): as the sequence (P00747 581-810 limits assumed) above

[9] = biological target: Trypsin (Homo sapiens, UniProt P07477+P07478+P35030); assay: Inhibition of trypsin (unknown origin); type: protein assay; in short: as §1
[10] = system: Plasma; assay: Inhibition of TF/Ca2+-induced clotting in human plasma after 40 mins; type: cell-free
In short: (§2)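 Clotting was triggered in citrated human plasma at 37 °C by tissue factor (stock 1/500 in assay) plus CaCl2 (12.5 mM in assay), with tPA 12.3 nM present. Inhibitor was tested at 10–200 nM after 5 min preincubation of reagents at 37 °C. Clot formation was followed as the rapid initial OD405 rise to a plateau, read over 40 min.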

[11] = biological target: T1, Plasminogen; assay: Inhibition of human plasmin
Target sequence in this assay (P00747 whole entry, looked up): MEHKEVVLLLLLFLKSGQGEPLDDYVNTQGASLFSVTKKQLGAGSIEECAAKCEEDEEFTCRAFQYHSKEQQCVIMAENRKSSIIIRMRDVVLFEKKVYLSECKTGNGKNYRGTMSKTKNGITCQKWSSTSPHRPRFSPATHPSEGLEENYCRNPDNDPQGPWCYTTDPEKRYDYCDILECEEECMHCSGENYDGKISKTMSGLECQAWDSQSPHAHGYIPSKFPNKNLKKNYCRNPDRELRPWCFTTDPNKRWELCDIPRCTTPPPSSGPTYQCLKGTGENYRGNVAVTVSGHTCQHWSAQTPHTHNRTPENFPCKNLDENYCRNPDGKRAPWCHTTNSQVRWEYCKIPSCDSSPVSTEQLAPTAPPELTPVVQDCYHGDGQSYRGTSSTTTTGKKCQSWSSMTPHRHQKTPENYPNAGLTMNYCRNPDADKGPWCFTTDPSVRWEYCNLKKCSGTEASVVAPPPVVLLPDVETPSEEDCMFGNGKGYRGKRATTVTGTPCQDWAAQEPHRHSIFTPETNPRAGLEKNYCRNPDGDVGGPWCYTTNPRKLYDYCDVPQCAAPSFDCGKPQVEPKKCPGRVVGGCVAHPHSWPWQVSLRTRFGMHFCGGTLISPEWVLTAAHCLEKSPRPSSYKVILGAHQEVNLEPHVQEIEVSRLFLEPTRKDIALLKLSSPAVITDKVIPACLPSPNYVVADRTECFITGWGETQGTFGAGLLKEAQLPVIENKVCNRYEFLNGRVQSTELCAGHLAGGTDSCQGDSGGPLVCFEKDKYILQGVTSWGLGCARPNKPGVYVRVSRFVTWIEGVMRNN

[12] = system: Plasma; assay: Potency index, ratio of aprotinin IC50 to compound IC50 for inhibition of tPA-induced plasmin formation in human plasma; type: functional
[13] = system: Plasma; assay: Inhibition of TF/Ca2+-induced clotting in human plasma at 10 to 200 nM after 40 mins; type: cell-free; details: 0.2 µM; in short: as §2

Trypsin (Sus scrofa, UniProt P00761), sequence (P00761 whole entry): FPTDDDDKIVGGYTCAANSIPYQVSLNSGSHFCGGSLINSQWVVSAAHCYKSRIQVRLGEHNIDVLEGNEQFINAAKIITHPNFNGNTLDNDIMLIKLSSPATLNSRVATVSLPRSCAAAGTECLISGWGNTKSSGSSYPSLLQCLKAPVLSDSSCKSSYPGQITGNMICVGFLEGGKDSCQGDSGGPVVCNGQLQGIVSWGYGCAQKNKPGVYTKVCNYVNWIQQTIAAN

Ki [1] [µM]	Ki [2] [nM]	Ki [3] [µM]	Ki [4] [µM]	Ki [5] [µM]	Ki [6] [µM]	IC50 [7] [µM]	Ki [8] [µM]	Ki [9] [µM]	Ki [11] [µM]	Compound	Activity [10]	Ratio IC50 [12]	Activity [13]
0.156	1.2	32	–	–	–	–	–	–	–	NCc1ccc(CNC(=O)[C@@H]2Cc3ccc(cc3)NC(=O)CCN3CCN(CCC(=O)Nc4ccc(cc4)C[C@@H](NS(=O)(=O)Cc4ccccc4)C(=O)N2)CC3)cc1	–	–	–
–	66.3	130	173	114	9.09	–	–	–	–	N=C(N)c1ccc(CNC(=O)[C@@H]2Cc3ccc(cc3)NC(=O)CN3CCN(CC3)CC(=O)Nc3ccc(cc3)C[C@@H](N)C(=O)N2)cc1	–	–	–
0.757	3.93	28	0.199	16.1	7.41	–	–	–	–	N=C(N)c1ccc(CNC(=O)[C@@H]2Cc3ccc(cc3)NC(=O)CCN3CCN(CCC(=O)Nc4ccc(cc4)C[C@@H](NC(=O)CCc4ccccc4)C(=O)N2)CC3)cc1	–	–	–
0.59	3.7	49.3	1.71	28.9	10.4	–	–	–	–	N=C(N)NCCCCNC(=O)[C@@H]1Cc2ccc(cc2)NC(=O)CCN2CCN(CCC(=O)Nc3ccc(cc3)C[C@@H](NS(=O)(=O)NC3CCCCC3)C(=O)N1)CC2	–	–	–
1.9	75.3	47.1	8.78	20.5	12.6	–	–	–	–	N=C(N)c1ccc(CNC(=O)[C@@H]2Cc3ccc(cc3)NC(=O)CN3CCN(CC3)CC(=O)Nc3ccc(cc3)C[C@@H](NC(=O)CCCc3ccccc3)C(=O)N2)cc1	–	–	–
0.136	–	> 30	15.8	–	–	0.053	0.00042	–	–	N=C(N)c1ccc(CNC(=O)[C@@H]2Cc3ccc(cc3)NC(=O)CN3CCN(CC3)CC(=O)Nc3ccc(cc3)C[C@@H](NS(=O)(=O)NC3CCCCC3)C(=O)N2)cc1	–	–	–
0.021	0.13	17	–	–	–	0.055	0.00015	–	–	N=C(N)c1ccc(CNC(=O)[C@@H]2Cc3ccc(cc3)NC(=O)CCN3CCN(CCC(=O)Nc4ccc(cc4)C[C@@H](NS(=O)(=O)NC4CCCCC4)C(=O)N2)CC3)cc1	–	–	–
–	5.2	93.4	–	–	–	–	–	–	–	N=C(N)c1ccc(CNC(=O)[C@@H]2Cc3ccc(cc3)NC(=O)CN3CCN(CC3)CC(=O)Nc3ccc(cc3)C[C@@H](NC(=O)OCc3ccccc3)C(=O)N2)cc1	–	–	–
1	22.7	39.7	0.712	11.5	10.5	–	–	–	–	N=C(N)c1ccc(CNC(=O)[C@@H]2Cc3ccc(cc3)NC(=O)CCN3CCN(CCC(=O)Nc4ccc(cc4)C[C@@H](NC(=O)CCCc4ccccc4)C(=O)N2)CC3)cc1	–	–	–
–	–	74.7	–	–	–	–	–	–	–	CN(C)S(=O)(=O)N[C@@H]1Cc2ccc(cc2)NC(=O)CN2CCN(CC2)CC(=O)Nc2ccc(cc2)C[C@@H](C(=O)NCc2ccc(C(=N)N)cc2)NC1=O	–	–	–
–	–	–	–	–	–	–	–	0.0036	–	N=C(N)c1ccc(CNC(=O)[C@H](Cc2cccc(CN)c2)NC(=O)[C@@H](CCCc2ccccc2)NS(=O)(=O)Cc2cccc(C(=O)O)c2)cc1	Toxic	–	–
3.15	19.7	> 100	15.6	> 100	> 100	–	–	–	–	CC(C)(C)OC(=O)N[C@@H]1Cc2ccc(cc2)NC(=O)CCN2CCN(CCC(=O)Nc3ccc(cc3)C[C@@H](C(=O)NCc3ccc(CN)cc3)NC1=O)CC2	–	–	–
0.062	0.07	> 13	42.7	> 13	0.8	–	–	–	–	N=C(N)c1ccc(CNC(=O)[C@@H]2Cc3ccc(cc3)NC(=O)CCN3CCN(CCC(=O)Nc4ccc(cc4)C[C@@H](NS(=O)(=O)c4ccccc4)C(=O)N2)CC3)cc1	–	–	–
0.561	2.69	62.9	> 100	> 100	3.87	–	–	–	–	N=C(N)c1ccc(CNC(=O)[C@@H]2Cc3ccc(cc3)NC(=O)CCN3CCN(CCC(=O)Nc4ccc(cc4)C[C@@H](NC=O)C(=O)N2)CC3)cc1	–	–	–
0.109	0.77	51.5	15.3	50.7	7.25	–	0.00085	–	–	COC(=O)N[C@@H]1Cc2ccc(cc2)NC(=O)CCN2CCN(CCC(=O)Nc3ccc(cc3)C[C@@H](C(=O)NCc3ccc(C(=N)N)cc3)NC1=O)CC2	–	–	–
–	–	96.5	–	–	–	–	–	–	–	N=C(N)c1ccc(CNC(=O)[C@@H]2Cc3ccc(cc3)NC(=O)CCN3CCN(CCC(=O)Nc4ccc(cc4)C[C@@H](NC(=O)Cc4ccccc4)C(=O)N2)CC3)cc1	–	–	–
0.103	–	46.5	–	–	–	–	–	–	–	N=C(N)c1ccc(CNC(=O)[C@@H]2Cc3ccc(cc3)NC(=O)CCN3CCN(CCC(=O)Nc4ccc(cc4)C[C@@H](NC(=O)OCc4ccccc4)C(=O)N2)CC3)cc1	–	–	–
–	–	106	–	–	–	–	–	–	–	N=C(N)c1ccc(CNC(=O)[C@@H]2Cc3ccc(cc3)NC(=O)CCN3CCN(CCC(=O)Nc4ccc(cc4)C[C@@H](N)C(=O)N2)CC3)cc1	–	–	–
–	81.3	212	72.2	202	7.27	–	–	–	–	N=C(N)c1ccc(CNC(=O)[C@@H]2Cc3ccc(cc3)NC(=O)CN3CCN(CC3)CC(=O)Nc3ccc(cc3)C[C@@H](NC(=O)Cc3ccccc3)C(=O)N2)cc1	–	–	–
0.351	0.52	> 100	7.13	> 100	43.2	0.1	0.00043	–	–	NCc1ccc(CNC(=O)[C@@H]2Cc3ccc(cc3)NC(=O)CCN3CCN(CCC(=O)Nc4ccc(cc4)C[C@@H](NS(=O)(=O)NC4CCCCC4)C(=O)N2)CC3)cc1	–	–	–
–	–	–	–	–	–	–	–	–	24	CC(C)(C)OC[C@@H](NS(=O)(=O)c1ccccc1)C(=O)NCC(=O)NCc1ccc(C(=N)N)cc1	–	–	–
1.54	0.56	> 100	36.9	> 100	48.7	0.081	0.00054	–	–	NCc1ccc(CNC(=O)[C@@H]2Cc3ccc(cc3)NC(=O)CCN3CCN(CCC(=O)Nc4ccc(cc4)C[C@@H](NS(=O)(=O)c4ccccc4)C(=O)N2)CC3)cc1.O=C(O)C(F)(F)F.O=C(O)C(F)(F)F.O=C(O)C(F)(F)F	–	3	Non-Toxic
0.501	0.51	> 30	20.7	> 15	0.54	–	–	–	–	N=C(N)c1ccc(CNC(=O)[C@@H]2Cc3ccc(cc3)NC(=O)CN3CCN(CC3)CC(=O)Nc3ccc(cc3)C[C@@H](NS(=O)(=O)c3ccccc3)C(=O)N2)cc1	–	–	–
1.43	61.1	42	8.79	20.6	8.25	–	–	–	–	N=C(N)c1ccc(CNC(=O)[C@@H]2Cc3ccc(cc3)NC(=O)CN3CCN(CC3)CC(=O)Nc3ccc(cc3)C[C@@H](NC(=O)CCc3ccccc3)C(=O)N2)cc1	–	–	–
6.2	50.6	85.9	21.9	39.5	64.4	–	–	–	–	NCCCCNC(=O)[C@@H]1Cc2ccc(cc2)NC(=O)CCN2CCN(CCC(=O)Nc3ccc(cc3)C[C@@H](NS(=O)(=O)NC3CCCCC3)C(=O)N1)CC2	–	–	–
–	–	–	–	–	–	–	–	–	7.7	CC(C)(C)OC[C@@H](NS(=O)(=O)Cc1ccccc1)C(=O)NCC(=O)NCc1ccc(C(=N)N)cc1	–	–	–
0.0137	0.45	4.28	14.1	34.4	0.701	–	–	–	–	CCCCS(=O)(=O)N[C@@H]1Cc2ccc(cc2)NC(=O)CCN2CCN(CCC(=O)Nc3ccc(cc3)C[C@@H](C(=O)NCc3ccc(C(=N)N)cc3)NC1=O)CC2	–	–	–

From ChEMBL document CHEMBL4425109, “Optimization of Cyclic Plasmin Inhibitors: From Benzamidines to Benzylamines” (J Med Chem, 2016)
